Assay outcomes: PubChem, Broad Institute
Compounds with a hit are over-represented: about 3.2% of the library has one in this group of screens.
DENV2 CPE: protects cells from dengue virus 2 cytopathic effect; DENV2-infected cells, cytopathic effect rescue, plate reader; CPE inhibition, % at 9.99 µM; hit rate 1.7% among 350,000; AID 651640; in the data active means CPE inhibition above about 20%, passing the limit was not always enough; tested in BHK-21 cells;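 further: 0% = median of neutral control wells and 100% = median of positive control wells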
Ecoli rRNA inh: inhibitors of bacterial rRNA selective over humanized ribosomes. GFP signal change (wild-type ribosome), % (concentration not given with the values). AID 720706. hit rate 1.6% among 350,000. E. coli WT GFP vs humanized-ribosome RFP mutants, fluorescence, 24 h; hits give low values; DMSO median 0, no signal -100;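 active means significant combined selectivity score with lowered wild-type GFP, culture density cut under 30%, mutant RFP and density less affected; inactive means any of these conditions unmet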
S100A4 MyoIIA: blocks human S100A4 binding to myosin IIA peptide; hit rate 0.14% among 360,000; S100A4/TAMRA-MyoIIA peptide fluorescence polarization; AID 652163; inhibition, % at 10.7 µM; P26447;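 active means mean inhibition of at least 70% across replicates, with every replicate also reaching that level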
Target sequence (P26447 whole entry, looked up): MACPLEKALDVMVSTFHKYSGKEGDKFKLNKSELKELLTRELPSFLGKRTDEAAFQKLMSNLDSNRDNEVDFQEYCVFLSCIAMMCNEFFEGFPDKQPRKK
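Test system: S100A4 monomer protein. Medium: HEPES buffer with Ca2+, pH 7.2. Reagent: fluorescent myosin IIA peptide, 5 nM. Compound dosing: single-point compound testing. Timing: 5 min between mix addition and reading. Benchmarks: DMSO neutral and TFP positive wells.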
Cneo AK release: causes C. neoformans cell lysis; lysis activity, % at 15 µM; hit rate 0.2% among 360,000; adenylate kinase release luminescence, 4 h; normalised: neutral wells 0, clomiphene wells 100;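 active means mean lysis activity across replicates of at least 80%, whatever share of replicates individually reach that level; inactive means mean lysis activity below 80%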
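read-out = cell lysis signal | test system = log-phase Cryptococcus neoformans yeast cells | input = cells at 5 × 10^6 per mL | medium = fresh YPD growth medium | signal = luminescent adenylate kinase detection reagent | timing = 4 h at 37 °C static, read 1 h later | dosing = single dose | controls = Clomiphene as positive lysis control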
AF4-AF9 inh: MLL-AF4/AF9 protein interaction inhibition; AID 651704; inhibition, % at 10 µM; AlphaScreen, biotin-AF4 peptide binding to FLAG-AF9; hit rate 0.47% among 350,000; P42568;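 active means every replicate reaching a set inhibition limit, whatever the replicate mean, cut at about 25% in these data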;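 further: 0% = plate neutral control median and 100% = total signal loss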
PfHsp90 yeast 2: growth inhibition of yeast expressing Plasmodium Hsp90; S. cerevisiae expressing PfHsp90, BacTiter-Glo ATP, 48 h; yeast lacking PDR1 and PDR3 efflux regulators; inhibition, % at 9.4 µM; hit rate 0.32% among 310,000; AID 504621;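 active means every replicate shows inhibition above about 80%, whatever the replicate mean, limit read from the data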;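 further: 0% = DMSO neutral controls and 100% = 20 µM radicicol positive controls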
* hit, by the source's call; x = no result given; ! = not confirmed by another sample.

SMILES	DENV2 CPE	Ecoli rRNA inh	S100A4 MyoIIA	Cneo AK release	AF4-AF9 inh	PfHsp90 yeast 2
CCn1c(=O)n(CC)c2cc(N3CCCC3)c(NC(=O)c3ccc(C)cc3)cc21	36*	-6	-8	0	0	28
C[C@H]1CN([C@@H](C)CO)C(=O)c2cc(NS(=O)(=O)c3ccc(F)cc3)ccc2O[C@@H]1CN(C)S(=O)(=O)c1ccc(F)cc1	54*	-1	4	0	-3	x
C[C@@H]1CN([C@H](C)CO)C(=O)CCCn2cc(nn2)CO[C@H]1CN(C)S(=O)(=O)c1ccc(Oc2ccccc2)cc1	15	4	2	-1	0	x
C=CCNC(=O)c1ccccc1NC(=O)c1ccc(Cl)c(S(=O)(=O)Nc2ccccc2)c1	-3	-36*	-17	0	-5	1
C[C@H](CO)N1C[C@H](C)[C@@H](CN(C)C(=O)NC2CCCCC2)Oc2ccc(NC(=O)Nc3cccc4ccccc34)cc2C1=O	10	-3	-12	-2	x	x
C[C@H]1CN([C@@H](C)CO)C(=O)Cc2cc(NC(=O)Nc3cccc4ccccc34)ccc2O[C@H]1CN(C)Cc1ccc(C(=O)Nc2ccccc2N)cc1	6	-50	8	x	-3	x
CCn1cc(C(=O)OCC(=O)Nc2ccc(C(C)C)cc2)c(=O)c2ccc(C)nc21	-3	-23*	-7	x	-1	-27
C[C@H](NC(=O)C[C@H]1CC[C@@H]2[C@H](COC[C@H](O)CN2C(=O)Nc2ccccc2)O1)c1ccccc1	-13	-3	2	-3	-1	x
CC(C)NC(=O)N(C)C[C@H]1Oc2cc(-c3ccncc3)ccc2S(=O)(=O)N([C@H](C)CO)C[C@H]1C	-12	-2	4	-4	-3	x
O=C(O/N=C1\C(=O)N(c2ccccc2)c2ccccc21)C1CC1	-2	6	-1	x	1	-4
O=C(Nc1nc2cc3c(cc2s1)OCCO3)C1=COCCO1	8	-7	9	-20	-1	8
CC1(c2nnnn2Cc2ccccc2)CCC(=O)N1CCCn1ccnc1 (configuration not stated)	26*	8	-2	x	-2	x
CCC(=O)N1[C@@H]2c3ccc(-c4cccc(F)c4)c(=O)n3C[C@@H]2[C@@H](CO)[C@@H]1C(=O)OC	76*	4	-12	-2	2	x
C/C=C/c1ccc([C@@H]2[C@H](CO)N(CCC(F)(F)F)C23CN(C(=O)COC)C3)cc1	15	-1	3	x	1	x
CN(C)c1ccc(C(C(=O)NCC2CCCO2)N(C(=O)c2snc(C(N)=O)c2N)c2ccccc2)cc1 (configuration not stated)	9	0	3	0	-1	-19
CCO[C@H]1OC(C(=O)NCc2nc3ccccc3[nH]2)=C[C@@H](C)[C@@H]1CCCO	2	6	-1	1	-2	5
CCCNC(=O)N1C[C@H](O)COC[C@@H]2O[C@H](CC(=O)N[C@H]3CCN(Cc4ccccc4)C3)CC[C@H]21	15	2	87*	47	-8	x
C[C@H](CCC(=O)O)[C@H]1CC[C@H]2[C@@H]3CC[C@@H]4C[C@H](O)CC[C@]4(C)[C@H]3C[C@H](O)[C@]12C	30*!	-14	-3	1	-6	-12
CCCC#Cc1ccc([C@@H]2[C@H]3CN(Cc4cncnc4)CCCCN3[C@H]2CO)cc1	29*	1	-9	-1	5	x
CNC[C@@H]1Oc2ncc(C#CC3(O)CCCC3)cc2C(=O)N([C@H](C)CO)C[C@@H]1C	3	8	-10	5	0	x
CC(C)(C)SCCNC(=O)c1ccc(Cl)c([N+](=O)[O-])c1	x	x	x	x	x	102*
C[C@@H]1CN([C@H](C)CO)C(=O)c2cc(-c3ccc(F)cc3)cnc2O[C@@H]1CN(C)Cc1ccc(F)cc1	x	-3	x	x	x	x
